These molecules were tested on T10. Details: cross-reactivity = IC50(TCC)/IC50(cross reacting compound) × 100; nanobody T10.
Assay type: binding, llama
Method in brief: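 Wild-type T10 (synthetic gene, pET28a(+), ompA leader, C-terminal His6/HA tags) expressed in BL21(DE3) (10 µM IPTG, 16 h, 15 °C), purified by Ni-NTA. Checkerboard-optimized TCC-BSA coat (4 h RT), 1% BSA block. Nanobody competed with serial dilutions of TCC (0–1 ug/mL) or related compounds, 1 h RT. Detection: anti-HA-peroxidase, TMB (pH 5.5, 10 min), A450.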
For `O=C(Nc1ccc(Cl)c(Cl)c1)Nc1ccc(Cl)cc1O` [2’-OH TCC], the “CR (%) T10” value was 15%.
With `O=C(Nc1ccc(Cl)cc1)Nc1ccc(Cl)c(C(F)(F)F)c1` [3-Trifluoromethyl-4,4′-dichlorocarbanilide] the “CR (%) T10” value was 15%.
With `O=C(Nc1ccc(Cl)cc1)Nc1ccc(Cl)cc1` [4,4’-Dichlorocarbanilide] the “CR (%) T10” value was 100%.
In the case of `O=C(Nc1ccccc1)Nc1ccccc1` [Carbanilide], the “CR (%) T10” value is reported as 8.8%.
For `O=C(Nc1ccc(Cl)cc1)Nc1ccc(Cl)c(Cl)c1` [TCC, 3-(4-chlorophenyl)-1-(3,4-dichlorophenyl)urea], the “CR (%) T10” value was 100%.
With `Oc1cc(Cl)ccc1Oc1ccc(Cl)cc1Cl` [Triclosan] the “CR (%) T10” value was 0.9%.
With `CC(=O)N1CCC(NC(=O)Nc2ccc(OC(F)(F)F)cc2)CC1` [sEHi, #1555] the “CR (%) T10” value was 0.9%.
`CS(=O)(=O)N1CCC(NC(=O)Nc2ccc(OC(F)(F)F)cc2)CC1` [sEHi, #1709] was tested, and the “CR (%) T10” value was 1.5%.
Dinuron was tested, and the “CR (%) T10” value was ≤1%.

Source: publication PMC6774440 (Journal of molecular recognition : JMR, 2018)
